A short description of data set [1]: melting temperature; fluorescence melt of hairpins on a sequencing array, two-state fit, raised by 9.35 °C to match UV melts. The conditions noted are these: sodium 0.088 M. In a few lines:
(§1)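 With Cy3 and quencher oligos annealed, library hairpins on a sequenced MiSeq flow cell were imaged for Cy3 fluorescence in 50 mM Na-HEPES pH 8.0, 25 mM NaCl, in 2.5 °C steps up to 60 °C. Melting temperature and folding enthalpy were derived from bootstrapped two-state fits of signals normalised to pre-quench Cy3 and to control constructs. Four replicates were combined by inverse variance, with fitted temperatures raised by 9.35 °C to match UV melts.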

Data set [2] can be described thus: folding enthalpy; higher = less favourable; fluorescence melt of hairpins on a sequencing array, two-state fit. The conditions noted are these: sodium 0.088 M. In a few lines:
as §1

GGGACACGAAAGTGCCC (((.(((....)))))): the Tm in data set [1] was 60.9 °C. For the same sequence, the folding enthalpy in data set [2] was -101 kJ/mol.
The matching figures for GGATACGAAAGTAGGTCC ((((((....)))..))): 28.4 °C and -34.6 kJ/mol.
On to GATCCGGTTTCGGATC ((((((....)))))), for which the Tm in data set [1] came to 59.5 °C. Besides, the folding enthalpy in data set [2] was -185 kJ/mol.
The matching figures for GGTCCCGAAAGGGGGACC ((((((....)))..))): 59.2 °C and -106 kJ/mol.
For GATCTGTCCGCAGATC ((((((....)))))), in that order: 52.9 °C and -182 kJ/mol.
For GAACCAGGAAACTGGTTC (((((((....))))))), in that order: 62 °C and -189 kJ/mol.
Regarding GGACTGGCGAAAGCCTCC (((..(((....)))))), in data set [1], the Tm turned out to be 31.6 °C. Besides, the folding enthalpy in data set [2] is -38.2 kJ/mol.
As to CGGAGGCGGAAACGCCCG (((..(((....)))))), in data set [1], the Tm turned out to be 54.7 °C. Also, in data set [2], the folding enthalpy is -48.9 kJ/mol.
The matching figures for GCGTACGGAAACATACGC (((((.(....).))))): 46.8 °C and -141 kJ/mol.
In the case of GATCAGTTCGCTGATC ((((((....)))))), the Tm in data set [1] was determined as 54.1 °C. For the same sequence, the folding enthalpy in data set [2] is -188 kJ/mol.
The matching figures for GATCGATAGTCGATC ((((((...)))))): 48.7 °C and -127 kJ/mol.
For GCTACCGAAAGGTTAGC ((((((....))).))), in that order: 52.7 °C and -117 kJ/mol.
Consider GATCGACTTCTCGATC ((((((....)))))), for which the Tm in data set [1] worked out at 51.5 °C. In addition, the folding enthalpy in data set [2] is -171 kJ/mol.
GTGCAGAAATGCAC (((((....))))): the Tm in data set [1] was 57.1 °C. In data set [2], the folding enthalpy was -107 kJ/mol.
As for GACCCGCGAAAGCGAGTC (((.(((....))).))), in data set [1], the Tm turned out to be 55.7 °C. Moreover, in data set [2], the folding enthalpy is -112 kJ/mol.
On to GATCAACAGGTTGATC ((((((....)))))), for which, in data set [1], the Tm came to 51.4 °C. Also, the folding enthalpy in data set [2] was -152 kJ/mol.
In the case of GTTAGCGGAAACACTAAC (((((.(....).))))), the Tm in data set [1] turned out to be 36.6 °C. Also, the folding enthalpy in data set [2] was -127 kJ/mol.
For GTGTCAGCGAAAGCTCAC (((..(((....)))))), the Tm in data set [1] stood at 39 °C. Moreover, in data set [2], the folding enthalpy was -63.8 kJ/mol.
The matching figures for GAGGACGAAAGTCCACTC ((((((....)))..))): 52.4 °C and -53 kJ/mol.
The matching figures for GCAACGCGAAAGCACTGC (((..((....))..))): 41.4 °C and -47.5 kJ/mol.
As to GCAGTTCGAAAGAATGC (((.(((....)))))), the Tm in data set [1] amounted to 41.2 °C. The folding enthalpy in data set [2] is -89.6 kJ/mol.
For GGTCCGGCGAAAGCCACC (((..(((....)))))), in that order: 27.1 °C and -37.3 kJ/mol.
Regarding GGGTTCACGAAAGTGCCC (((..(((....)))))), in data set [1], the Tm turned out to be 41.2 °C. Further, the folding enthalpy in data set [2] was -82.2 kJ/mol.
Turning to GTGTTAGGAAACCAACAC (((((.(....).))))), the Tm in data set [1] is 40 °C. Also, the folding enthalpy in data set [2] was -121 kJ/mol.
The matching figures for GTGAACGGAAACGTTTAC ((.((((....)))).)): 46.9 °C and -124 kJ/mol.
The matching figures for GGCCTAGGAAACCAGGCC (((((.(....).))))): 53.9 °C and -207 kJ/mol.
Regarding GCAGGCGCGAAAGCGTGC (((..(((....)))))), the Tm in data set [1] was determined as 49.4 °C. In data set [2], the folding enthalpy is -55.9 kJ/mol.
The matching figures for GGTCAGCGAAAGCTCACC (((.(((....))).))): 41.7 °C and -79.2 kJ/mol.
In the case of GCTAGGCGAAAGCATGGC ((.(.((....)).).)), in data set [1], the Tm amounted to 50.1 °C. Also, the folding enthalpy in data set [2] was -86.7 kJ/mol.
Consider GATCTCCGGTGAGATC ((((((....)))))), for which the Tm in data set [1] is 52 °C. Besides, in data set [2], the folding enthalpy is -149 kJ/mol.
Consider GATCAAACTGTTGATC ((((((....)))))), for which the Tm in data set [1] stood at 41 °C. Also, in data set [2], the folding enthalpy was -107 kJ/mol.
As to GCGTCTCGAAAGAGCGC (((.(((....)))))), the Tm in data set [1] came out at 66.8 °C. The folding enthalpy in data set [2] is -130 kJ/mol.
For GAGCGTCCGAAAGGACTC (((..(((....)))))), in that order: 30.7 °C and -33.1 kJ/mol.
The matching figures for GCAGGGCGAAAGCCGAGC ((..(((....)))..)): 50.1 °C and -62.4 kJ/mol.
For GCTAACGAAAGTTCAGC ((((((....))).))), in that order: 39 °C and -91 kJ/mol.
Regarding GACATGGGAAACCATATC ((.((((....)))).)), the Tm in data set [1] was 28 °C. In addition, the folding enthalpy in data set [2] is -58.6 kJ/mol.
For the sequence GGACGCGAAAGCGAATCC ((((((....)))..))), the Tm in data set [1] was determined as 36.5 °C. In addition, the folding enthalpy in data set [2] is -56.4 kJ/mol.

The values above are taken from the array DNA melting data of Ke et al. (doi:10.1101/2024.01.08.574731).
